We go through 13 molecules from PubChem BioAssay.

Test [1] can be described thus: inhibitors of TNFa-induced NFkB p65 translocation, primary screen, imaging, HUVEC, MLSMR starter and 10KST1 sets (AID 438;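 active = inhibition above 20% together with a positive visual image hit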;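 also: compound added about 3h40 before a 20 min TNFalpha stimulation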;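 as to inhibition: signal is the nuclear over cytoplasmic p65 intensity ratio per well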). Particulars: HUVEC TNFa-induced p65 nuclear translocation; cell count: measured here: nuclei count (cytotoxicity indicator), at 2.08 µM; inhibition: at 2 µM, stronger effect = higher value, 0% TNFa-plus-vehicle, 100% no-TNFa wells.
Test [2] in a line: inhibitors of E-selectin induction by TNFa, primary screen, imaging, HUVEC, immunofluorescence, MLSMR starter and 10KST1 sets (AID 487;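 active = visually confirmed hit in the image check and inhibition above 20%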;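 as to inhibition: signal is fraction of cell area covered by stained E-selectin grains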;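 as to nuclei count: 100% = median nuclei count of all wells on the same plate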). Particulars: HUVEC TNFalpha-induced E-selectin immunofluorescence imaging, at 2 µM; inhibition: stronger effect = higher value; nuclei count: measured here: cell number, toxicity.
A short description of test [3]: DUSP6 inhibitors restoring Erk phosphorylation by chemical complementation, primary imaging in DUSP6-transfected HeLa (AID 609;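 active = compounds giving at least 50% inhibition in the cell-based MKP-3 phosphatase rescue imaging test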;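 as to inhibition: phospho-Erk level distribution per well compared with pooled transfected vehicle control wells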). The conditions noted are these: HeLa MKP-3 transfected, phospho-Erk imaging KS statistic, at 10 µM, cells stimulated with TPA for 15 min.
In test [4] the target is Dual specificity protein phosphatase 6 (Homo sapiens) (UniProt Q16828). The test is described as above. The conditions noted are these: HeLa MKP-3 transfected, phospho-Erk imaging KS statistic; at 10 µM; stronger effect = higher value; cells stimulated with TPA for 15 min.
Chain of Dual specificity protein phosphatase 6 (Homo sapiens) (Q16828 whole entry, looked up): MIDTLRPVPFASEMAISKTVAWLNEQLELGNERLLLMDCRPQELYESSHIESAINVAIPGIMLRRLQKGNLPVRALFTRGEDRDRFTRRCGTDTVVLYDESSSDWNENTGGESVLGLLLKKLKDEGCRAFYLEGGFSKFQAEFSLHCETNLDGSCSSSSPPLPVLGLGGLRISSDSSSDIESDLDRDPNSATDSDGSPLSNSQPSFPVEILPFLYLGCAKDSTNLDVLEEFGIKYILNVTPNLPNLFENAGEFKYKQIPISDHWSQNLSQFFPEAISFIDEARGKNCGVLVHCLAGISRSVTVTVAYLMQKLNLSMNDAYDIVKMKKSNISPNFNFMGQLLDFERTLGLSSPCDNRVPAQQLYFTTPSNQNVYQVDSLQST
Test [5] addresses Voltage-gated potassium channel subunit beta-2 (Rattus norvegicus) (UniProt P62483). Briefly: KvBeta enzyme negative modulators, primary screen, biochemical, NADPH fluorescence (AID 622;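 active = fluorescence slope higher than the sample average by over 3 SD, cut at about -0.22 in these data, passing the limit was not always enough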;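 also: slope of raw intensity against log time taken from 70 to 1610 s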). Particulars: recombinant KvBeta, 4-cyanobenzaldehyde reduction, at 10 µM, stronger effect = higher value.
Test [6] has the same target. Briefly: KvBeta positive modulators, primary screen, biochemical, NADPH fluorescence (AID 623).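 Also: fluorescence intensity change per second fitted from 20 to 320 s.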 Particulars: Recombinant KvBeta, NADPH fluorescence decrease slope, 10 min; at 10 µM; stronger effect = lower value.
Test [7] has as its target Muscarinic acetylcholine receptor M4 (Homo sapiens) (UniProt P08173). The test can be described thus: compounds altering M4/GIRK thallium flux, either direction, primary screen, M4 allosteric agonist project, cell-based, HEK293 M4/GIRK, BTC-AM (AID 625;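 active = fluorescence slope after compound addition differing from the mean of all tested samples at 99.7% confidence, mostly higher but some lower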;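 also: thallium influx through GIRK channels coupled to M4 in HEK293 cells with BTC-AM dye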). The conditions noted are these: at 10 µM, actives lie on both sides. An outline of the steps: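 assay system = HEK293 cells with M4 receptor and GIRK channels | medium = pH 7.3 thallium assay buffer | doses = 10 µM final, single point | timing = cells overnight at 37 °C, BTC-AM loading 1 h, reads 2 min total | signal = BTC-AM fluorescence, 1 Hz kinetic reads | read-out = post-addition slope, 15–24 s, of baseline-normalized fluorescence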

Test [8] is described as follows: inhibitors of larval lipid processing in zebrafish, primary screen, whole organism, PED6 fluorescence, gall bladder and intestine (AID 686;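 active = a full or partial loss of lipid-probe fluorescence in the fish gall bladder, intestine or both, judged by eye; inactive = no fluorescence loss, or compound toxic to the fish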;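 also: larvae 5 to 7 days old with five fish per well; signal comes from phospholipase A2 cleavage of quenched PED6 carried via bile; overnight exposure to compound and PED6 before scoring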). Particulars: Zebrafish larvae PED6 lipid processing, fluorescence scoring; screened at 20 µM (by protocol). In a few lines: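 Also added: quenched phospholipase substrate PED6, 100 nM final, ingested by larvae; System: zebrafish larvae, 5-7 d; Quantity: 5 larvae per well; Compound: 20 µM single dose; Schedule: overnight compound and PED6 incubation; Read-out: visual per-well fluorescence inhibition score; Measured by: By-eye fluorescence microscopy; Medium: E3.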

Test [9] can be described thus: inhibitors of Chlamydomonas gravitaxis, primary screen, whole organism, Chlamydomonas reinhardtii, WT vs cilia-less mutant, absorbance, 96-well (AID 463189;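 active = inhibition at or above 50% relative to wild type and mutant plate controls; inactive = inhibition below 50%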;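 also: 0% = wild type cc124 cells in DMSO and 100% = ciliumless bld1 mutant cells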). The conditions noted are these: OD600 absorbance, 2 days, at 10 µM, stronger effect = higher value.
Setting [10] is: measured here: cell density z-score.
The mark [11] stands for this setting: measured here: nuclear c-Myc green intensity z-score.
Setting [12] is: measured here: nuclear pErk red intensity z-score, stronger effect = higher value.

Activity calls are given as the source filed them.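 The calls were made as follows, unless noted: active = NADPH fluorescence slope more negative than the mean of all samples by about 3 SD, 99.7% confidence; inactive = the rest.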

In general, inhibition refers to the drop in the measured response relative to a control, in per cent.

Chain of Voltage-gated potassium channel subunit beta-2 (Rattus norvegicus) (P62483 whole entry, looked up): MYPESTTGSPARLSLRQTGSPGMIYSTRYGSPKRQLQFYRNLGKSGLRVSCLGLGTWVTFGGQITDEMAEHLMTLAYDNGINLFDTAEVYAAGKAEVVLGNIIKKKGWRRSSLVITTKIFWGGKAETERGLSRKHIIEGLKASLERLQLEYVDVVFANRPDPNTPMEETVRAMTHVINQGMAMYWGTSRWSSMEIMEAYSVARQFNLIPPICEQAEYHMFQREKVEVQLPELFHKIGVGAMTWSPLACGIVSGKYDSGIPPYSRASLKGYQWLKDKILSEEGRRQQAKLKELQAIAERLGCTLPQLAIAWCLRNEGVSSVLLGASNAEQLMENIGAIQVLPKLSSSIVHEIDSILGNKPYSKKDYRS
Chain of Muscarinic acetylcholine receptor M4 (Homo sapiens) (P08173 whole entry, looked up): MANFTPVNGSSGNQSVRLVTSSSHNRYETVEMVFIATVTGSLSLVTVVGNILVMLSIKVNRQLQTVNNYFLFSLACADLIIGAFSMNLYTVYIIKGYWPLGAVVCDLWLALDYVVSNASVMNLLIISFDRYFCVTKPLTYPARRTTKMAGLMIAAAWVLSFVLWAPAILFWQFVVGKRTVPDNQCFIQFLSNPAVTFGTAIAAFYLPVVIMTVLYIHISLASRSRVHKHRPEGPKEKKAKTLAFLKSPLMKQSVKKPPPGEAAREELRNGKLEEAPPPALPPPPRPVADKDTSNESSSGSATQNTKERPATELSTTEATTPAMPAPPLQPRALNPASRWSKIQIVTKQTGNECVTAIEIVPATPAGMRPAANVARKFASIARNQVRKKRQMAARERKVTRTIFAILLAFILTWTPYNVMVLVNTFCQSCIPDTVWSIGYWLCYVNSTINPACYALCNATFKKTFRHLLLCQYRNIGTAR

For the molecule `CC(NC(=O)OCc1ccccc1)C(=O)OCN1C(=O)c2ccccc2C1=O` (centres undefined), in test [1], the cell count was 519. In addition, the inhibition was -9.1% (inactive) in test [1], -64.3% (inactive) in [2], -3.97% (inactive) in [4] and 28% (inactive) in [9]. In [2], the nuclei count came to 130%. The z-score in [3] (setting [10]) is 0.544; in test [3] (setting [11]) it was -1.4; in [3] (setting [12]) it was 0.638. For the same molecule, the values for the fluorescence slope in [5] and in test [7] were -0.391 (inactive) and 0.00711 (inactive), respectively. In addition, the NADPH fluorescence slope in test [6] is -4.8e-06 (inactive). Besides, the molecule was classed as inactive in [8].
With `CCOC(=O)NC(Nc1sc2c(c1C(=O)OC)CCN(C)C2)(C(F)(F)F)C(F)(F)F`, in test [1], the cell count came to 614. Moreover, the inhibition was 3.1% (inactive) in [1], -20.8% (inactive) in [2], 16.5% (inactive) in test [4] and 36.6% (inactive) in test [9]. The molecule further came in with a nuclei count in test [2] of 89.6%. Moreover, the results for the z-score in [3] (setting [10]), in test [3] (setting [11]) and in test [3] (setting [12]) were 0.751, -0.407 and -0.601, respectively. The fluorescence slope in [5] is -0.501 (inactive); in test [7] it was 0.00619 (inactive). Also, the NADPH fluorescence slope in test [6] is -3.3e-05 (inactive). The outcome in test [8] was inactive.
Turning to `CCOC(=O)C1=C(N)N2C(=O)CSC2=C(C(=O)OC)C1`, in test [1], the cell count came out at 523. The inhibition is 1.5% (inactive) in [1], -111% (inactive) in test [2], 5.42% (inactive) in [4] and -0.259% (inactive) in test [9]. In test [2], this molecule came in with a nuclei count of 138%. Further, the z-score is 0.366 in test [3] (setting [10]), 1.6 in [3] (setting [11]) and -1.91 in test [3] (setting [12]). In addition, the values for the fluorescence slope in test [5] and in test [7] were -0.476 (inactive) and 0.00418 (inactive), respectively. Also, the NADPH fluorescence slope in test [6] was -0.000109 (inactive). Moreover, the call in test [8] was inactive.
Turning to `CC(=O)/C=C(\C)NCCNc1c(F)c(F)c(CO)c(F)c1F`, the cell count in test [1] stood at 570. The inhibition was -4.3% (inactive) in test [1], -22.3% (inactive) in [2], 1.9e-07% (inactive) in test [4] and 42.2% (inactive) in [9]. In test [2], this molecule had a nuclei count of 145%. For the same molecule, the z-score in test [3] (setting [10]) was 0.666; in test [3] (setting [11]) it was -0.56; in test [3] (setting [12]) it was 0.111. The fluorescence slope in test [5] was -0.319 (inactive); in [7], 0.00522 (inactive). The NADPH fluorescence slope in test [6] is -1.4e-05 (inactive). Also, the call in test [8] was inactive.
As to `CC(=O)Nc1ccc(NCC(O)COc2ccccc2)cc1` (centres undefined), the cell count in test [1] is 374. Moreover, the inhibition is 6.4% (inactive) in test [1], 6.8% (inactive) in test [2], -2.59% (inactive) in test [4] and 22.2% (inactive) in [9]. The molecule further showed a nuclei count in test [2] of 81.4%. Besides, the z-score in [3] (setting [10]) was -1.13; in [3] (setting [11]), -0.751; in [3] (setting [12]), 0.509. Moreover, the fluorescence slope in test [5] is -0.495 (inactive); in test [7] it was 0.00402 (inactive). In addition, in [6], the NADPH fluorescence slope was -6.3e-05 (inactive). Also, the call in test [8] was inactive.
As to `Cc1nc(NCCCO)c(C#N)c2c1COC(C)(C)C2`, the cell count in test [1] amounted to 588. Also, the inhibition in test [1] was -3.1% (inactive); in test [2], -70% (inactive); in test [4], 12.8% (inactive); in [9], 24% (inactive). The molecule also had a nuclei count in test [2] of 142%. Also, the z-score was -0.306 in [3] (setting [10]), -0.435 in test [3] (setting [11]) and -0.462 in test [3] (setting [12]). In addition, the values for the fluorescence slope in test [5] and in [7] were -0.432 (inactive) and 0.00443 (inactive), respectively. In addition, the NADPH fluorescence slope in test [6] is -9.1e-05 (inactive). The result in [8] was inactive.
Regarding `COc1ccc(CCn2c(=N)c(C(=O)NCc3ccco3)cc3c(=O)n4ccccc4nc32)cc1OC`, in test [1], the cell count came to 633. For the same molecule, the inhibition in test [1] was -2.8% (inactive); in [2], -94.3% (inactive); in test [4], 14.4% (inactive); in test [9] it was -2.16% (inactive). The same molecule yielded a nuclei count in test [2] of 174%. For the same molecule, the z-score in [3] (setting [10]) is 1.26; in [3] (setting [11]), -0.19; in test [3] (setting [12]) it was 0.299. Moreover, the fluorescence slope was -0.507 (inactive) in [5] and 0.00335 (inactive) in test [7]. The NADPH fluorescence slope in test [6] is -2.1e-05 (inactive). The call in test [8] was inactive.
With `Cc1ccc(-c2nn(CCC(=O)NCC3CCCO3)c(=O)c3ccccc23)cc1` (centres undefined), in test [1], the cell count stood at 465. Also, the inhibition in test [1] was -2.6% (inactive); in [2] it was -99.3% (inactive); in test [4], -7.28% (inactive); in [9], -0.115% (inactive). In test [2], this molecule had a nuclei count of 155%. The z-score is -0.415 in test [3] (setting [10]), 0.704 in test [3] (setting [11]) and -0.137 in [3] (setting [12]). The fluorescence slope is -0.422 (inactive) in test [5] and 0.0051 (inactive) in test [7]. The NADPH fluorescence slope in test [6] is -5.3e-05 (inactive). Also, the result in [8] was inactive.
Take `CCOC(=O)CNC(=O)CNC(=O)c1ccc(OC)cc1`: the cell count in test [1] is 394. Further, the inhibition in [1] was -0.5% (inactive); in [2] it was 6.4% (inactive); in test [4] it was 17.4% (inactive); in test [9], 23.5% (inactive). In test [2], this molecule gave a nuclei count of 82.7%. The z-score in test [3] (setting [10]) came out at 0.162; in test [3] (setting [11]) it was 0.31; in test [3] (setting [12]), 1.25. Further, the figures for the fluorescence slope in test [5] and in [7] were -0.447 (inactive) and 0.0051 (inactive), respectively. Moreover, the NADPH fluorescence slope in [6] is -5.5e-05 (inactive). For the same molecule, the molecule was classed as inactive in test [8].
Turning to `Nc1c(C(=O)NCc2ccco2)sc2nc(N3CCOCC3)c3c(c12)CCCC3`, the cell count in test [1] came to 510. Further, the inhibition in test [1] was -3.3% (inactive); in test [2], 21.6% (inactive); in test [4] it was 7.93% (inactive); in test [9], 7.67% (inactive). The nuclei count in test [2] was determined as 169%. Further, the values for the z-score in test [3] (setting [10]), in [3] (setting [11]) and in test [3] (setting [12]) were -0.827, 1.22 and 1.35, respectively. Moreover, the fluorescence slope in test [5] is -0.0309 (active); in [7], 0.00375 (inactive). The NADPH fluorescence slope in test [6] is 4.6e-08 (inactive). Moreover, the molecule was called inactive in test [8].
`CC(NC(=O)Nc1ncccn1)(C(F)(F)F)C(F)(F)F`: the cell count in test [1] worked out at 705. Besides, the inhibition in test [1] was -8.4% (inactive); in [2], -9.7% (inactive); in [4], 3.97% (inactive); in test [9], -10.4% (inactive). The molecule also gave a nuclei count in test [2] of 107%. The z-score in [3] (setting [10]) is -2.34; in [3] (setting [11]), 2.27; in test [3] (setting [12]) it was -1.54. The figures for the fluorescence slope in test [5] and in test [7] were -0.481 (inactive) and 0.00693 (inactive), respectively. Moreover, the NADPH fluorescence slope in test [6] was -0.000112 (inactive). Further, the molecule was classed as inactive in test [8].
As for `CC(NC(=O)c1ccc(=O)oc1)c1ccccc1` (centres undefined), the cell count in test [1] is 544. Further, the inhibition in [1] is 4.1% (inactive); in test [2], 56.8% (inactive); in test [4], 13.9% (inactive); in [9], 6.14% (inactive). The molecule further gave a nuclei count in test [2] of 167%. Moreover, the z-score in test [3] (setting [10]) was -0.00091; in [3] (setting [11]), 1.16; in [3] (setting [12]), 1.91. In addition, the fluorescence slope in [5] is -0.409 (inactive); in [7], 0.00521 (inactive). Further, in test [6], the NADPH fluorescence slope is -5.3e-05 (inactive). Besides, the outcome in [8] was inactive.
Take `O=C(c1coc(=O)c(Br)c1)N1CCOCC1`: the cell count in test [1] came to 718. In addition, the inhibition in test [1] is 2.4% (inactive); in test [2], -137% (inactive); in test [4], -4.7% (inactive); in [9], 14.2% (inactive). The same molecule came in with a nuclei count in test [2] of 181%. For the same molecule, the values for the z-score in [3] (setting [10]), in test [3] (setting [11]) and in [3] (setting [12]) were -0.0624, 0.26 and 0.186, respectively. The values for the fluorescence slope in test [5] and in [7] were -0.429 (inactive) and 0.00447 (inactive), respectively. Further, the NADPH fluorescence slope in test [6] was 3.1e-07 (inactive). For the same molecule, the molecule was called inactive in test [8].
